The values that follow come from ChEMBL document CHEMBL2169835, “Flavonoid dimers as novel, potent antileishmanial agents” (J Med Chem, 2012).

Calls of active or inactive are those of the source. No cut-off for these calls is given here.

A short description of data set [1]: Therapeutic index, ratio of IC50 for mouse Peritoneal macrophages to IC50 for pentamidine-resistant Leishmania donovani AG83PentR50 promastigote. The note with it: read-out: Ratio IC50. The method in brief: (§1)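 Index is PEM cytotoxicity IC50 over promastigote IC50. For PEM, cells were seeded at 2 × 10^4 per well in supplemented DMEM, given graded doses for 72 h at 37 °C, 5% CO2, and read by MTS survival.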

Data set [2] in a line: Therapeutic index, ratio of IC50 for mouse Peritoneal macrophages to IC50 for SSG-resistant Leishmania donovani 39 promastigote. To be noted: read-out: Ratio IC50. The method in brief: as §1
Data set [3] is described as follows: Therapeutic index, ratio of IC50 for mouse Peritoneal macrophages to IC50 for SSG-resistant Leishmania donovani 39 amastigote infected in mouse peritoneal macrophages. To be noted: read-out: Ratio IC50.
Data set [4] concerns Leishmania donovani. Briefly: Ratio of isoginkgetin IC50 to compound IC50 for axenically grown Leishmania donovani amastigotes. The data set is classed as functional.
In data set [5] the test system is Leishmania donovani. Put plainly: Antimicrobial activity against SSG-resistant Leishmania donovani 39 amastigote infected in mouse peritoneal macrophages assessed as inhibition of parasite growth after 72 hrs by Giemsa staining method. In kind it is functional, organism-based. To be noted: Leishmania donovani, 39, 72 h. The method in brief:
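Mouse peritoneal elicited macrophages were seeded on coverslips at 1 × 10^5 cells per well in DMEM with 10% heat-inactivated FBS and left to attach overnight. They were infected overnight with late-log Ld39 promastigotes (parasite:macrophage 20:1) at 37 °C, 5% CO2, then washed. Compounds were applied for 72 h at 37 °C. Giemsa-stained amastigotes per 100 macrophages gave IC50; N = 1−3.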

For data set [6], the system named is Leishmania donovani. Briefly: Antimicrobial activity against SSG-resistant Leishmania donovani 39 promastigote assessed as inhibition of parasite growth after 72 hrs by MTS assay. In kind it is functional, organism-based. To be noted: Leishmania donovani, 39, 72 h. The method in brief: (§2)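 Promastigotes were grown in Schneider's medium pH 6.9 with 10% heat-inactivated FBS at 27 °C, seeded at 1 × 10^5 per well, and exposed to serial concentrations for 72 h at 27 °C. Compounds were in DMSO (≤1% final) or water. MTS:PMS (20:1) was added for 4 h, then OD490 was read. Survival was % of untreated control; IC50 = concentration halving OD; N = 1−4.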

In data set [7] the test system is Leishmania donovani. Briefly: Antimicrobial activity against SSG-resistant Leishmania donovani 39 amastigote infected in mouse peritoneal macrophages assessed as inhibition of parasite growth at 5 uM after 3 days by Giemsa staining method. The data set is classed as functional, organism-based. The method in brief: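 Coverslip-grown peritoneal macrophages were infected 24 h at 37 °C with late-log Ld39 promastigotes (20:1), washed, then exposed to 5 μM compound for 3 days at 37 °C, with a DMSO solvent control. Giemsa staining was scored as percentage of macrophages infected and amastigotes per 100 macrophages.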

Data set [8] deals with Leishmania donovani. Put plainly: Antimicrobial activity against pentamidine-resistant Leishmania donovani AG83PentR50 promastigote assessed as inhibition of parasite growth after 72 hrs by MTS assay. In kind it is functional, organism-based. The note with it: AG83PentR50, 72 h. The gist of the method: as §2
Background: Tetrazolium assays rely on reduction of a dye to a coloured formazan, in cell work by metabolically active cells.

Data set [9] can be described thus: Therapeutic index, ratio of IC50 for mouse PEM cells to IC50 for wild-type Leishmania donovani AG83 promastigote. To be noted: read-out: Ratio IC50. In kind it is cell-based. The method in brief:
as §1

The subject of data set [10] is Leishmania donovani. Put plainly: Antimicrobial activity against wild-type Leishmania donovani AG83 promastigote assessed as inhibition of parasite growth after 72 hrs by MTS assay. The data set is classed as functional, organism-based. The note with it: AG83, 72 h. The method in brief: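 Promastigotes were grown in Schneider's medium pH 6.9 with 10% heat-inactivated FBS at 27 °C, seeded at 1 × 10^5 per well, and exposed to serial concentrations for 72 h at 27 °C. Compounds were in DMSO (≤1% final) or water. MTS:PMS (20:1) was added for 4 h, then OD490 was read.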

Data set [11] in a line: Cytotoxicity against mouse Peritoneal macrophages cells after 72 hrs by MTS assay. To be noted: Peritoneal macrophage cell. In kind it is cell-based. The gist of the method: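 Primary mouse peritoneal elicited macrophages were seeded at 2 × 10^4 cells per well in DMEM with 10% heat-inactivated FBS. They were exposed to graded doses for 72 h at 37 °C in 5% CO2. Survival was read by MTS/PMS tetrazolium reduction (OD 490 nm) relative to untreated control. The IC50 was the concentration halving OD. Results are mean ± SEM of 1–4 independent experiments.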

The test system of a further data set is RAW264.7. Briefly: Cytotoxicity against mouse RAW264.7 cells after 72 hrs by MTS assay. In kind it is cell-based. The note with it: RAW264.7, 72 h. The gist of the method: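 RAW 264.7 murine macrophage line was plated at 1 × 10^4 cells per well in supplemented DMEM. Cells received a graded compound series for 72 h at 37 °C, 5% CO2, with a maximum of 1% DMSO. Viability was measured by MTS with PMS coupling at OD 490 nm, as percent of untreated control. The IC50 was the concentration reducing OD by half, given as mean ± SEM, N = 1–4.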

Data set [12] has as its system Leishmania donovani. Put plainly: Selectivity ratio of IC50 for compound-resistant Leishmania donovani AG83PentR50 promastigote to IC50 for wild-type Leishmania donovani AG83 promastigote. The data set is classed as functional.

Regarding `O=c1cc(-c2ccc(OCCOCCN(CCOCCOc3ccc(-c4cc(=O)c5ccccc5o4)cc3)Cc3ccncc3)cc2)oc2ccccc12`, the selectivity ratio in data set [1] is > 677; in data set [2], > 419; in [3], > 140; in data set [9], > 440. For the same compound, in the data set with Leishmania donovani [4], the “Ratio IC50” value stood at 3. The 50% inhibitory concentration (IC50) with Leishmania donovani [5] is 0.63 µM; in the data set with Leishmania donovani [6], 0.21 µM; in the data set on Leishmania donovani [8], 0.13 µM; in the data set on Leishmania donovani [10], 0.2 µM; in [11], > 88 µM; in the data set with RAW264.7, > 100 µM. Also, the inhibition result in the data set with Leishmania donovani [7] is “Active”.
`N=C(N)c1ccc(OCCCCCOc2ccc(C(=N)N)cc2)cc1` [PENTAMIDINE]: the selectivity ratio in [1] is 0.6; in [2] it was 5.7; in data set [3], < 1; in [9], 2.2. Also, the “Ratio IC50” value in the data set on Leishmania donovani [12] is 3.9. For the same compound, the IC50 with Leishmania donovani [5] was > 30 µM; in the data set with Leishmania donovani [6] it was 5.3 µM; with Leishmania donovani [8] it was 54.8 µM; in the data set with Leishmania donovani [10], 13.9 µM; in [11], 30.4 µM; with RAW264.7, 30 µM.

The IC50 is the concentration that inhibits the measured activity by half.
